Values belong to the compound of their own block, whether it stands above or below them. Activity calls are given as the source filed them. The rule behind the calls is not given here.
Assays:
[1] = tested on: HeLa; assay: Induction of interphase microtubule bundling in human HeLa cells at 0.5 uM after 18 hrs by indirect immunofluorescence analysis; format: cell-based
[2] = tested on: HeLa; assay: Cell cycle arrest in human HeLa cells assessed as accumulation of cells at G2/M phase at 12 nM after 18 hrs by flow cytometric analysis; format: functional, cell-based
Procedure, shortened: (§1)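 DNA stained with propidium iodide (Krishan's reagent); DNA content measured by flow cytometry and plotted as PI intensity vs events.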

[3] = Antitumor activity against mouse 16/C cells allografted in mouse B6C3F1 assessed as decrease in tumor mass at 73.5 mg/kg, iv; format: functional
Procedure, shortened: (§2)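 Female B6C3F1 mice (mean 19.3 ± 1.0 g) carried bilateral s.c. Mammary 16/C tumor fragments implanted day 0, 5 mice/group. […] All were given IV in 0.2 ml. Tumor mass = L×W²/2, measured 2–3 times weekly. %T/C = treated/control median mass, zeros included, taken when control tumors reach ~700–1200 mg.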

[4] = Antitumor activity against mouse 16/C cells allografted in mouse B6C3F1 assessed as delay in tumor growth at 73.5 mg/kg, iv relative to control; format: functional
Procedure, shortened: (§3)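 Mammary 16/C fragments implanted s.c. bilaterally in female B6C3F1 mice on day 0, 5 mice/group, IV dosing in 0.2 ml. Tumors measured 2–3 times weekly. T-C = median days for treated vs control tumors to reach 1000 mg. Gross log cell kill = (T-C)/3.32×Td, with Td the doubling time from a log-linear fit of control tumor growth.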

[5] = Antitumor activity against mouse 16/C cells allografted in mouse B6C3F1 assessed as gross log cell killing at 73.5 mg/kg, iv relative to control; format: functional
[6] = tested on: Mus musculus; assay: Toxicity in B6C3F1 mouse allografted with mouse 16/C cells assessed as mean body weight loss at 73.5 mg/kg, iv (reference value: -2.2%); format: organism-based; design: dose 73.5 mg/kg, route intravenous; settings: in vivo
[7] = tested on: HeLa; assay: Inhibition of beta tubulin in human HeLa cells assessed asultiple abnormal mitotic spindle formation at 12 nM after 18 hrs by immunofluorescence analysis; format: cell-based
[8] = tested on: HeLa; assay: Induction of interphase microtubule bundling in human HeLa cells at 0.32 uM after 18 hrs by indirect immunofluorescence; format: cell-based
[9] = tested on: HeLa; assay: Antiproliferative activity against human HeLa cells after 48 hrs by SRB assay; format: functional, cell-based
Procedure, shortened: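 HeLa cells grown in BME with 10% FBS and 50 µg/ml gentamicin, drug-treated 48 h, proliferation read by SRB assay.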

[10] = tested on: HeLa; assay: Inhibition of beta tubulin in human HeLa cells assessed asultiple abnormal mitotic spindle formation at 0.32 uM after 18 hrs by immunofluorescence analysis; format: cell-based
[11] = tested on: HeLa; assay: Cell cycle arrest in human HeLa cells assessed as accumulation of cells at G2/M phase at 0.32 uM after 18 hrs by flow cytometric analysis; format: functional, cell-based; procedure, shortened: as §1
[12] = tested on: HeLa; assay: Induction of interphase microtubule bundling in human HeLa cells at 13.5 uM after 18 hrs by indirect immunofluorescence; format: cell-based
[13] = tested on: HeLa; assay: Cell cycle arrest in human HeLa cells assessed as accumulation of cells at G2/M phase at 13.5 uM after 18 hrs by flow cytometric analysis; format: functional, cell-based; procedure, shortened: as §1
[14] = tested on: HeLa; assay: Inhibition of beta tubulin in human HeLa cells assessed asultiple abnormal mitotic spindle formation at 13.5 uM after 18 hrs by immunofluorescence analysis; format: cell-based
[15] = tested on: HeLa; assay: Induction of interphase microtubule bundling in human HeLa cells at 0.8 uM after 18 hrs by indirect immunofluorescence analysis; format: cell-based
[16] = tested on: HeLa; assay: Cell cycle arrest in human HeLa cells assessed as accumulation of cells at G2/M phase at 0.8 uM after 18 hrs by flow cytometric analysis; format: functional, cell-based
[17] = tested on: HeLa; assay: Inhibition of beta tubulin in human HeLa cells assessed asultiple abnormal mitotic spindle formation at 0.8 uM after 18 hrs by immunofluorescence analysis; format: cell-based
[18] = tested on: HeLa; assay: Induction of interphase microtubule bundling in human HeLa cells at 2.5 uM after 18 hrs by indirect immunofluorescence analysis; format: cell-based
[19] = tested on: HeLa; assay: Cell cycle arrest in human HeLa cells assessed as accumulation of cells at G2/M phase at 2.5 uM after 18 hrs by flow cytometric analysis; format: functional, cell-based; procedure, shortened: as §1
[20] = Antitumor activity against mouse 16/C cells allografted in mouse B6C3F1 assessed as decrease in tumor mass at 90 mg/kg, iv administered on days 1,4,6, 8, 9, 10 and 11 relative to control; format: functional; procedure, shortened: as §2
[21] = Antitumor activity against mouse 16/C cells allografted in mouse B6C3F1 assessed as decrease in tumor mass at 54 mg/kg, iv administered on days 1,4,6, 8, 9, 10 and 11 relative to control; format: functional; procedure, shortened: as §2
[22] = Antitumor activity against mouse 16/C cells allografted in mouse B6C3F1 assessed as delay in tumor growth at 90 mg/kg, iv administered on days 1,4,6, 8, 9, 10 and 11 relative to control; format: functional; procedure, shortened: as §3
[23] = Antitumor activity against mouse 16/C cells allografted in mouse B6C3F1 assessed as delay in tumor growth at 54 mg/kg, iv administered on days 1,4,6, 8, 9, 10 and 11 relative to control; format: functional; procedure, shortened: as §3
[24] = Antitumor activity against mouse 16/C cells allografted in mouse B6C3F1 assessed as gross log cell killing at 90 mg/kg, iv administered on days 1,4,6, 8, 9, 10 and 11 relative to control; format: functional
Procedure, shortened: (§4)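 Mammary 16/C tumor fragments implanted bilaterally s.c. in female B6C3F1 mice on day 0, 5 mice/group. Taccalonolides in 50% DMSO:50% Cremophor stock, diluted with sterile water, given i.v. in 0.2 ml on days 1, 4, 6, plus one dose 2–3 days later (A, N) or further doses days 8, 9, 11 (E). Tumor mass = length × width²/2, measured 2–3 times weekly. Gross log cell kill = (T-C)/3.32 × Td, with T-C the days to 1000 mg.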

[25] = Antitumor activity against mouse 16/C cells allografted in mouse B6C3F1 assessed as gross log cell killing at 54 mg/kg, iv administered on days 1,4,6, 8, 9, 10 and 11 relative to control; format: functional; procedure, shortened: as §4
[26] = tested on: Mus musculus; assay: Toxicity in B6C3F1 mouse allografted with mouse 16/C cells assessed as mean body weight loss at 90 mg/kg, iv administered on days 1,4,6, 8, 9, 10 and 11 (reference value: -2.2%); format: organism-based; design: dose 90 mg/kg, route intravenous; settings: in vivo
[27] = tested on: Mus musculus; assay: Toxicity in B6C3F1 mouse allografted with mouse 16/C cells assessed as mean body weight loss at 54 mg/kg, iv administered on days 1,4,6, 8, 9, 10 and 11 (reference value: -2.2%); format: organism-based; design: dose 54 mg/kg, route intravenous; settings: in vivo
[28] = Toxicity in B6C3F1 mouse allografted with mouse 16/C cells assessed as lethality at 90 mg/kg, iv administered on days 1,4,6, 8, 9, 10 and 11 measured after 12 days relative to control; format: organism-based; design: dose 90 mg/kg, route intravenous; settings: in vivo, read-out: Activity
Procedure, shortened: (§5)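 Female B6C3F1 mice, 5 per group, bore bilateral s.c. Mammary 16/C fragments. Taccalonolides in DMSO:Cremophor diluted with water were given i.v. on days 1, 4, 6 plus a later dose (A, N) or days 8, 9, 11 (E). Mice were weighed and observed daily, and lethality was recorded per group.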

[29] = Toxicity in B6C3F1 mouse allografted with mouse 16/C cells assessed as lethality at 54 mg/kg, iv administered on days 1,4,6, 8, 9, 10 and 11 measured after 12 days relative to control; format: organism-based; design: dose 54 mg/kg, route intravenous; settings: in vivo, read-out: Activity; procedure, shortened: as §5
[30] = tested on: HeLa; assay: Inhibition of beta tubulin in human HeLa cells assessed asultiple abnormal mitotic spindle formation at 2.5 uM after 18 hrs by immunofluorescence analysis; format: cell-based
[31] = tested on: HeLa; assay: Induction of interphase microtubule bundling in human HeLa cells at 57 uM after 18 hrs by indirect immunofluorescence; format: cell-based
[32] = tested on: HeLa; assay: Cell cycle arrest in human HeLa cells assessed as accumulation of cells at G2/M phase at 111 uM after 18 hrs by flow cytometric analysis; format: functional, cell-based; procedure, shortened: as §1
[33] = tested on: HeLa; assay: Inhibition of beta tubulin in human HeLa cells assessed asultiple abnormal mitotic spindle formation at 57 uM after 18 hrs by immunofluorescence analysis; format: cell-based
[34] = tested on: HeLa; assay: Induction of interphase microtubule bundling in human HeLa cells at 3.5 uM after 18 hrs by indirect immunofluorescence analysis; format: cell-based
[35] = tested on: HeLa; assay: Cell cycle arrest in human HeLa cells assessed as accumulation of cells at G2/M phase at 3.5 uM after 18 hrs by flow cytometric analysis; format: functional, cell-based; procedure, shortened: as §1
[36] = tested on: HeLa; assay: Inhibition of beta tubulin in human HeLa cells assessed asultiple abnormal mitotic spindle formation at 3.5 uM after 18 hrs by immunofluorescence analysis; format: cell-based
[37] = tested on: HeLa; assay: Induction of interphase microtubule bundling in human HeLa cells at 0.6 uM after 18 hrs by indirect immunofluorescence; format: cell-based
[38] = tested on: HeLa; assay: Cell cycle arrest in human HeLa cells assessed as accumulation of cells at G2/M phase at 0.6 uM after 18 hrs by flow cytometric analysis; format: functional, cell-based; procedure, shortened: as §1
[39] = tested on: HeLa; assay: Inhibition of beta tubulin in human HeLa cells assessed asultiple abnormal mitotic spindle formation at 0.6 uM after 18 hrs by immunofluorescence analysis; format: cell-based

Structure (SMILES): CC(=O)O[C@H]1C(=O)[C@@]2(C)[C@H]([C@H](OC(=O)c3ccccc3)[C@]3(O)C[C@H](OC(=O)[C@H](O)[C@@H](NC(=O)c4ccccc4)c4ccccc4)C(C)=C1C3(C)C)[C@]1(OC(C)=O)CO[C@@H]1C[C@@H]2O [PACLITAXEL]
Activity [1]: Active
Activity [2]: Active
T/C [3]: 0%
Time [4]: 19 days
LCK [5]: 4.8
Activity [6]: -6.3%
inhibition [7]: Active

Structure (SMILES): CC(=O)O[C@H]1[C@H]2[C@H]([C@@H]3[C@@H](O)[C@@H]4[C@H]([C@H](C)C=C5OC(=O)[C@@](C)(O)[C@@]54C)[C@@]3(C)[C@H]1OC(C)=O)[C@@H](O)C(=O)[C@@]1(O)C[C@@H]3O[C@@H]3[C@H](OC(C)=O)[C@]21C [TACCALONOLIDE AB]
Activity [12]: Active
Activity [13]: Active
IC50 [9]: 2770 nM
inhibition [14]: Active

Structure (SMILES): CC(=O)O[C@H]1[C@H]2[C@H]([C@@H]3[C@@H](O)[C@@H]4[C@H]([C@H](C)C=C5OC(=O)[C@@](C)(O)[C@@]54C)[C@@]3(C)[C@H]1OC(C)=O)[C@@H](O)C(=O)[C@H]1C[C@@H]3O[C@@H]3[C@H](OC(C)=O)[C@]21C [TACCALONOLIDE B]
Activity [15]: Active
Activity [16]: Active
IC50 [9]: 190 nM
inhibition [17]: Active

Structure (SMILES): CC(=O)O[C@@H]1[C@H]2[C@@H]3[C@@H](O)C(=O)[C@H]4C[C@@H]5O[C@@H]5[C@H](OC(C)=O)[C@]4(C)[C@H]3C[C@H](OC(C)=O)[C@]2(C)[C@@H]2[C@@H]1[C@]1(C)C(=C[C@H]2C)OC(=O)[C@@]1(C)O [TACCALONOLIDE E]
Activity [18]: Active
Activity [19]: Active
IC50 [9]: 644 nM
T/C [20]: 17%
T/C [21]: 81%
Time [22]: 5 days
Time [23]: 1 days
LCK [24]: 1.25
LCK [25]: 0.25
Activity [26]: -4.1%
Activity [27]: -2%
mortality at 288 h [28]: 0%
mortality at 288 h [29]: 0%
inhibition [30]: Active

More lines, main results first:

IC50 [9]: 32.3 nM
Structure (SMILES): CC(=O)O[C@@H]1[C@H]2[C@H]3[C@H]([C@H](OC(C)=O)[C@H](OC(C)=O)[C@]2(C)[C@@H]2[C@@H]1[C@]1(C)C(=C[C@H]2C)OC(=O)[C@@]1(C)O)[C@@]1(C)[C@@H](OC(C)=O)[C@H]2O[C@H]2C[C@]1(O)C(=O)[C@@H]3OC(C)=O [TACCALONOLIDE AA]
Activity [8]: Active
inhibition [10]: Active
Activity [11]: Active

IC50 [9]: 13100 nM
Structure (SMILES): CC(=O)O[C@@H]1[C@H]2[C@@H]3[C@@H](OC(C)=O)C(=O)[C@@]4(O)C[C@@H]5O[C@@H]5[C@H](OC(C)=O)[C@]4(C)[C@H]3C[C@H](OC(C)=O)[C@]2(C)[C@@H]2[C@@H]1[C@]1(C)C(=C[C@H]2C)OC(=O)[C@@]1(C)O [TACCALONOLIDE R]
Activity [31]: Active
Activity [32]: Active
inhibition [33]: Active

IC50 [9]: 335 nM
Structure (SMILES): CC(=O)O[C@@H]1[C@H]2[C@@H]3[C@@H](OC(C)=O)C(=O)[C@@]4(O)C[C@@H]5O[C@@H]5[C@H](OC(=O)CC(C)C)[C@]4(C)[C@H]3C[C@H](OC(C)=O)[C@]2(C)[C@@H]2[C@@H]1[C@]1(C)C(=C[C@H]2C)OC(=O)[C@@]1(C)O [TACCALONOLIDE T]
Activity [34]: Active
Activity [35]: Active
inhibition [36]: Active

IC50 [9]: 120 nM
Structure (SMILES): CC(=O)O[C@@H]1[C@H]2[C@H]3[C@H]([C@H](OC(C)=O)[C@H](OC(C)=O)[C@]2(C)[C@@H]2[C@@H]1[C@]1(C)C(=C[C@H]2C)OC(=O)[C@@]1(C)O)[C@@]1(C)[C@@H](OC(C)=O)[C@H]2O[C@H]2C[C@]1(O)C(=O)[C@@H]3O [TACCALONOLIDE Z]
Activity [37]: Active
Activity [38]: Active
inhibition [39]: Active

Source: ChEMBL document CHEMBL1821586, “Identification and biological activities of new taccalonolide microtubule stabilizers” (J Med Chem, 2011)
